In article PMC3592994 (Hepatology (Baltimore, Md.), 2013):
Counter-ions that a name gives are not always drawn.

What was measured:
[1] = tested on: Bsep, Mdr2, Ost-β, Sult2a1, Shp, Ntcp; experiment: Hepatic gene expression in gavaged mice; format: in vivo, mouse
Outline: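 Female C57BL6 mice aged 7–8 weeks were gavaged twice daily for 2 days with 200 μL 20% cyclodextrin, 50 mg/kg cholic acid, or cholic acid plus 500 mg/kg test compound. Livers were harvested at 4 pm on day 2 after an 8-h fast, and hepatic gene expression was measured. Data are mean ± SEM, n = 6, by one-way ANOVA.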

BSEP, SHP = experiment: BSEP and SHP gene expression in primary human hepatocytes; format: cell-based; settings: 50 μM, 24 hours
BSEP, SHP, CYP7A1 = format: cell-based, human; settings: 50 μM, 24 hours; for induction of BSEP gene expression: scrambled siRNA group; for repression of CYP7A1 expression: siScramble group; for induction of SHP gene expression: siScrambled group, versus vehicle
FXRα2 = biological target: T1, FXRα2 (Homo sapiens, UniProt Q96RI1); format: cell-based; settings: for FXR transactivation relative to vehicle-treated control: 50 μM compound; for FXR transactivation relative to vehicle-treated control / EC50: 24 hours; for EC50: read-out: EC50 of FXR transactivation, agonist mode, 0-100 μM
T1 sequence (Q96RI1 1-472 isoform Q96RI1-2): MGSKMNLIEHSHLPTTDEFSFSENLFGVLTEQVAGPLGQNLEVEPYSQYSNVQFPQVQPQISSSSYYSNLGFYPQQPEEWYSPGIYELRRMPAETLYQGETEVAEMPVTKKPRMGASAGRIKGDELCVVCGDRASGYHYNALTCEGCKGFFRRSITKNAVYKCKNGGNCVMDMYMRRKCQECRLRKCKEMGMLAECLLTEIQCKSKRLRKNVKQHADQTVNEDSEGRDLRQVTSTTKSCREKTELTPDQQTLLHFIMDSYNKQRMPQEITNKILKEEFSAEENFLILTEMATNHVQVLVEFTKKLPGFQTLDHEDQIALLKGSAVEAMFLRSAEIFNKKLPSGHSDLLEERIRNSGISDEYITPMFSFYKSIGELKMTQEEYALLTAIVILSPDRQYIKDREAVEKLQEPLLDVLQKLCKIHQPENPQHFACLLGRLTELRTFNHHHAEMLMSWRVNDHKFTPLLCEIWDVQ
T1 sequence (P19793 1-462 partner): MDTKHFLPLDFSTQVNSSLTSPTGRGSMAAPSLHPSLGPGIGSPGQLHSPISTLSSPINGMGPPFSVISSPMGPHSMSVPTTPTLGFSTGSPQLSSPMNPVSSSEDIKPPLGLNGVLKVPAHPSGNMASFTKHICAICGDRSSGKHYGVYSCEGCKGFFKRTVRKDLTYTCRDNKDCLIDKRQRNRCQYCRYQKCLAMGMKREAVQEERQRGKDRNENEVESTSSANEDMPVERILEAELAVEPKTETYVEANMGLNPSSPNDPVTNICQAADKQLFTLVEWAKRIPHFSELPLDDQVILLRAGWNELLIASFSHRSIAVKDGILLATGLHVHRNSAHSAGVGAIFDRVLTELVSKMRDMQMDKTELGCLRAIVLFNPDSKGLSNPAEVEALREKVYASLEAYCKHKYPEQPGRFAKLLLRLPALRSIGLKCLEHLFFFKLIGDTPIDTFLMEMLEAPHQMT

FXR-LBD = biological target: T2, FXR-LBD (Homo sapiens, UniProt Q96RI1); experiment: HTRF cofactor; format: biochemical; settings: for CDCA-mediated recruitment of SRC-1 peptide to FXR-LBD: 9 or 100 μM CDCA, 0-600 μM compound, dose-dependent; for recruitment of SRC-1 peptide to FXR-LBD by compound alone: agonist mode, no CDCA
T2 sequence (Q96RI1 244-472 isoform Q96RI1-2): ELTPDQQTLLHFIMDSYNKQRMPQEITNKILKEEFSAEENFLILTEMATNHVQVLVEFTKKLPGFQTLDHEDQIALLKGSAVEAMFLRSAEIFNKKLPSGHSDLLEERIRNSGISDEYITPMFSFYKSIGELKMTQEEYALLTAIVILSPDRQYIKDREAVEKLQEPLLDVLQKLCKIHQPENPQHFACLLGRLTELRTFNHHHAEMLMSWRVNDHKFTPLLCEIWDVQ

BSEP [2] = experiment: BSEP protein western blot in Huh7 cells; format: cell-based, human; settings: 0.5 μM GW4064, 24 hours
[3] = tested on: FXR-mediated bile acid efflux in Huh7 cells; experiment: Huh7 3H-taurocholic acid efflux; format: cell-based, human
Outline: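 Huh7 cells were pretreated overnight with vehicle or 0.5 μM GW4064 with or without 25–50 μM test compound. Cells were washed for 1.5 h, then ³H-taurocholic acid efflux over 5 min was measured. Data are mean ± SEM, n = 3, by one-way ANOVA.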

FGF19 [4] = experiment: Secreted FGF19 in Huh7 cell culture media; format: cell-based, human; settings: for levels of secreted FGF19: 0.5 μM GW4064
Outline: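 Huh7 cells were incubated for 24 h with 0.5 μM GW4064 plus 0–100 μM test compound. FGF19 secreted into the culture medium was then assayed. Data are mean ± SEM, n = 3, by one-way ANOVA.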

BSEP [5] = experiment: BSEP gene expression in Huh7 cells; format: cell-based, human
Outline: (§1)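 Relative mRNA was quantified by qPCR. Data are mean ± SEM, n = 3, by one-way ANOVA against the agonist-alone or vehicle group.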

[6] = Serum PM5S in gavaged mice by UPLC/MSMS; format: in vivo, mouse
Outline: (§2)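 Female C57BL6 mice aged 7–8 weeks were orally gavaged twice daily for 2 days (day 1 at 5:30 and 10:30 pm; day 2 at 8:30 am and 1:30 pm). Groups received 200 μL 20% cyclodextrin, 50 mg/kg cholic acid, or cholic acid plus 500 mg/kg test compound. After an 8-h fast, serum was collected at 4 pm on day 2 and analysed by UPLC/MSMS. Data are mean ± SEM, n ≥ 6, by one-way ANOVA.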

FGF19 [7] = experiment: FGF19 gene expression in Huh7 cells; format: cell-based, human; settings: 25-100 μM PM5S, 0.5 μM GW4064, 24 hours
Outline: as §1

NTCP = settings: NTCP-transfected Xenopus laevis oocytes ref 19; cited from earlier work
BSEP [8] = settings: X. laevis oocytes expressing BSEP ref 20; cited from earlier work
SHP and MDR3 = SHP and MDR3 gene expression in Huh7 cells; format: cell-based, human; settings: 0-100 μM PM5S, 0.5 μM GW4064, 24 hours
Outline: as §1

[9] = Serum bile acid concentrations in gavaged mice; format: in vivo, mouse; settings: CA+PM5S co-gavaged mice versus vehicle or CA groups
Outline: as §2

[10] = tested on: primary human hepatocytes; settings: primary human hepatocytes ref 19; cited from earlier work

## C[C@H](CCC(=O)O)[C@H]1CC[C@H]2[C@@H]3[C@H](O)C[C@@H]4C[C@H](O)CC[C@]4(C)[C@H]3C[C@H](O)[C@]12C [CA, cholic acid, reference compound]
[1]; CA group, 50 mg/kg versus vehicle
  Hepatic gene expression levels of Bsep, Mdr2, Ost-β, and Sult2a1: significantly induced

## C[C@H](CCC(=O)O)[C@H]1CC[C@H]2[C@@H]3[C@H](O)C[C@@H]4C[C@H](O)CC[C@]4(C)[C@H]3CC[C@]12C [CDCA, chenodeoxycholic acid, reference compound]
BSEP, SHP
  BSEP expression induction: 7.5 fold
BSEP, SHP, CYP7A1
  induction of BSEP gene expression: 390%
  repression of CYP7A1 expression: > 90%
  induction of SHP gene expression: 481%

## C[C@H](O)[C@H]1CC[C@H]2[C@@H]3CC[C@H]4C[C@@H](OS(=O)(=O)[O-])CC[C@]4(C)[C@H]3CC[C@]12C.[Na+] [EPAS, epiallo-pregnanediol 3-sodium sulfate]
FXRα2
  activity of FXR in presence of CDCA: inhibited
  FXR transactivation relative to vehicle-treated control: 183%
  EC50: 22.6 µM
FXR-LBD
  CDCA-mediated recruitment of SRC-1 peptide to FXR-LBD: inhibited
  recruitment of SRC-1 peptide to FXR-LBD by compound alone: unable to induce

## CC(=O)C1CCC2C3CC[C@@H]4C[C@@H](OS(=O)(=O)O)CC[C@]4(C)C3CC[C@]12C (stereo partly drawn) [EPS, epipregnanolone sulfate]
FXRα2
  activity of FXR in presence of CDCA: inhibited
  FXR transactivation relative to vehicle-treated control: 125%
  EC50: 15.1 µM
FXR-LBD
  CDCA-mediated recruitment of SRC-1 peptide to FXR-LBD: inhibited
  recruitment of SRC-1 peptide to FXR-LBD by compound alone: unable to induce

## CC(C)c1onc(-c2c(Cl)cccc2Cl)c1COc1ccc(/C=C/c2cccc(C(=O)O)c2)c(Cl)c1 [GW4064, reference compound]
BSEP [2]; relative to vehicle
  increase in BSEP protein levels: 1.5 fold
[3]; 0.5 μM GW4064 overnight, relative to vehicle
  3HTC efflux: significantly increased
FGF19 [4]; 0.5 μM GW4064, 24 hours
  increase in secreted FGF19: 2.8 fold

## CC(=O)[C@H]1CC[C@H]2[C@@H]3CC[C@H]4C[C@@H](OS(=O)(=O)O)CC[C@]4(C)[C@H]3CC[C@]12C [PM5S, epiallopregnanolone sulfate]
[1]; CA+PM5S group compared to CA group
  induction of Bsep and Mdr2 expression: significantly abrogated
[1]; CA+PM5S, CA and vehicle groups
  Shp and Ntcp expression levels: no differences
BSEP [2]; 10 μM PM5S
  GW4064-mediated BSEP protein expression: inhibited
BSEP [2]; 25-100 μM PM5S
  BSEP protein expression: completely abolished
FXRα2
  PM5S concentrations abrogating CDCA-mediated FXR transactivity: ≥ 5 µM
  FXR transactivation relative to vehicle-treated control: 182%
  EC50: > 83 µM
BSEP [5]; all PM5S concentrations tested, 50 μM CDCA, 24 hours
  CDCA-mediated BSEP expression: significantly reduced
BSEP [5]; increasing PM5S doses (0-100 μM), 0.5 μM GW4064, 24 hours
  GW4064-mediated BSEP gene expression: completely abolished
[6]; mice gavaged 50 mg/kg cholic acid + 500 mg/kg PM5S twice daily for 2 days
  Serum PM5S mean concentration ± SEM: 3208.6 ± 1847.1 µM
[6]; mice gavaged 50 mg/kg cholic acid twice daily for 2 days
  Serum PM5S mean concentration ± SEM: 10.7 ± 9.6 µM
BSEP, SHP
  BSEP expression: modestly increased
  SHP expression induction: to a lesser extent than CDCA
[3]; cotreated with 25 or 50 μM PM5S, 0.5 μM GW4064
  GW4064-induced increase in 3HTC efflux: abolished
BSEP, SHP, CYP7A1
  induction of BSEP gene expression: 160%
  repression of CYP7A1 expression: > 90%
  induction of SHP gene expression: 200%
FGF19 [7]
  GW4064-mediated FGF19 gene expression: significantly reduced
NTCP
  taurocholate uptake by NTCP: competitively inhibit
BSEP [8]
  efflux of bile acids: reduce the efflux
SHP and MDR3
  GW4064-mediated SHP and MDR3 gene expression: significantly abrogated
FGF19 [4]; 50 μM and 100 μM PM5S
  levels of secreted FGF19: reaching significance
FGF19 [4]; cotreatment with 10 μM and 25 μM PM5S
  levels of secreted FGF19: trend towards a reduction
[9]
  serum CA levels: significantly raised
FXR-LBD
  CDCA-mediated recruitment of SRC-1 peptide to FXR-LBD: able to inhibit
  recruitment of SRC-1 peptide to FXR-LBD by compound alone: unable to potentiate
[10]
  Na+-dependent and Na+-independent influx of taurocholate: reduce
